pEC50: −log10 of the molar value. Calls of active or inactive are those of the source. No cut-off for these calls is given here.
Legend:
Format in all cases: cell-based
[1] = biological target: T1, Retinoic acid receptor RXR-alpha (Homo sapiens) (UniProt P19793); test: Agonist activity at Gal4-LBD fused RXRalpha (unknown origin) expressed in HEK293T cells at 10 uM after 14 to 16 hrs by dual-Glo luciferase assay
T1 sequence (whole entry): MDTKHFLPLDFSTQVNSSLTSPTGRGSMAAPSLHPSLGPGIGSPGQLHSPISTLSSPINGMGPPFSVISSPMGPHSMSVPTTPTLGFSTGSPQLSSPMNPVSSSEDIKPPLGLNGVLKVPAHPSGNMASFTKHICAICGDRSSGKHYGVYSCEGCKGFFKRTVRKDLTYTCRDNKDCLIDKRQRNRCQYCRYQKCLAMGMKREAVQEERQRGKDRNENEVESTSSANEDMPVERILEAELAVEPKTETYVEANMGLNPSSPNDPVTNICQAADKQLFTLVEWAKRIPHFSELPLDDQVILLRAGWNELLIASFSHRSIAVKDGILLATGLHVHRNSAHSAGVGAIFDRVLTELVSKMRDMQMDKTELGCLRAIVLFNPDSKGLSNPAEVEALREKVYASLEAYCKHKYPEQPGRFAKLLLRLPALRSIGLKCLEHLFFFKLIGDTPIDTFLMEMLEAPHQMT

[2] = biological target: T2, Retinoic acid receptor RXR-beta (Homo sapiens) (UniProt P28702); test: Agonist activity at Gal4-LBD fused RXRbeta (unknown origin) expressed in HEK293T cells at 10 uM after 14 to 16 hrs by dual-Glo luciferase assay
T2 sequence (whole entry): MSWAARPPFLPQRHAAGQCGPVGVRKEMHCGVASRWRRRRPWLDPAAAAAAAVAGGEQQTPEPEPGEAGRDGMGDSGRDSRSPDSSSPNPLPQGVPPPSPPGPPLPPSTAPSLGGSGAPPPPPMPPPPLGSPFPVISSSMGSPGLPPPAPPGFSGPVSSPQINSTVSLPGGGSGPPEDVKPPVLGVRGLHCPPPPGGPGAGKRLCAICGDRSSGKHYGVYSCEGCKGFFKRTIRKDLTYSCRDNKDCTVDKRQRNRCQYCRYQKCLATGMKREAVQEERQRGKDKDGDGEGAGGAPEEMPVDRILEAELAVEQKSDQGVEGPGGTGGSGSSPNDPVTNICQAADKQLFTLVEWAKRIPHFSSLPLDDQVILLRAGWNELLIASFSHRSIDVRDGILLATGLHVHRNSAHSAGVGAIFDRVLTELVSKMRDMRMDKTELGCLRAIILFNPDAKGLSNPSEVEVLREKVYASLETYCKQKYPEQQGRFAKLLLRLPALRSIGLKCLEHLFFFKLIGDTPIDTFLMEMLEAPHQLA

[3] = biological target: T3, Retinoic acid receptor RXR-gamma (Homo sapiens) (UniProt P48443); test: Agonist activity at Gal4-LBD fused RXRgamma (unknown origin) expressed in HEK293T cells at 10 uM after 14 to 16 hrs by dual-Glo luciferase assay
T3 sequence (whole entry): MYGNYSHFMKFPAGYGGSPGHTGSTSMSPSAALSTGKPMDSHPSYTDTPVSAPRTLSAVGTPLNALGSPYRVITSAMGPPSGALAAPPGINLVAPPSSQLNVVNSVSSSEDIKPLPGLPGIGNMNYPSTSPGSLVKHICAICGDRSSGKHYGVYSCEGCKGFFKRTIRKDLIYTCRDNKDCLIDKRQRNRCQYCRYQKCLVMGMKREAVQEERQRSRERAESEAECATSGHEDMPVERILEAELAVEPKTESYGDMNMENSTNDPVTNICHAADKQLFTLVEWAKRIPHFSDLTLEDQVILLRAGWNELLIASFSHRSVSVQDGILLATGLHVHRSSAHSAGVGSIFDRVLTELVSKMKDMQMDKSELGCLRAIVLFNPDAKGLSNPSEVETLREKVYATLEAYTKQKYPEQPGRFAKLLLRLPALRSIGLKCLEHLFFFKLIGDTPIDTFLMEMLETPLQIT

[4] = biological target: T3, Retinoic acid receptor RXR-gamma (Homo sapiens); test: Agonist activity at Gal4-LBD fused RXRgamma (unknown origin) expressed in HEK293T cells at 30 uM after 14 to 16 hrs by dual-Glo luciferase assay
[5] = biological target: T2, Retinoic acid receptor RXR-beta (Homo sapiens); test: Agonist activity at Gal4-LBD fused RXRbeta (unknown origin) expressed in HEK293T cells assessed as fold activation after 14 to 16 hrs by dual-Glo luciferase assay relative to untreated control
Outline: (§1)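 Gal4-hybrid RXRα/β/γ reporter gene assays in HEK293T cells. Fold activation is the maximal fold activation versus 0.1% DMSO.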

[6] = biological target: T4, Retinoic acid receptor RXR-alpha (Homo sapiens, UniProt P19793); test: Agonist activity at Gal4-LBD fused RXRalpha (unknown origin) expressed in HEK293T cells after 14 to 16 hrs by dual-Glo luciferase assay; outline: as §1
T4 sequence (P19793 whole entry): T1 sequence (whole entry)

[7] = biological target: T1, Retinoic acid receptor RXR-alpha (Homo sapiens); test: Agonist activity at Gal4-LBD fused RXRalpha (unknown origin) expressed in HEK293T cells assessed as fold activation after 14 to 16 hrs by dual-Glo luciferase assay relative to untreated control; outline: as §1
[8] = biological target: T5, Retinoic acid receptor RXR-beta (Homo sapiens, UniProt P28702); test: Agonist activity at Gal4-LBD fused RXRbeta (unknown origin) expressed in HEK293T cells after 14 to 16 hrs by dual-Glo luciferase assay; outline: as §1
T5 sequence (P28702 whole entry): T2 sequence (whole entry)

[9] = biological target: T1, Retinoic acid receptor RXR-alpha (Homo sapiens); test: Agonist activity at Gal4-LBD fused RXRalpha (unknown origin) expressed in HEK293T cells assessed as fold activation at 20 uM after 14 to 16 hrs by dual-Glo luciferase assay relative to untreated control; outline: as §1
[10] = biological target: T3, Retinoic acid receptor RXR-gamma (Homo sapiens); test: Agonist activity at Gal4-LBD fused RXRgamma (unknown origin) expressed in HEK293T cells assessed as fold activation at 20 uM after 14 to 16 hrs by dual-Glo luciferase assay relative to untreated control; outline: as §1
[11] = biological target: T2, Retinoic acid receptor RXR-beta (Homo sapiens); test: Agonist activity at Gal4-LBD fused RXRbeta (unknown origin) expressed in HEK293T cells assessed as fold activation at 20 uM after 14 to 16 hrs by dual-Glo luciferase assay relative to untreated control; outline: as §1
[12] = biological target: T6, Retinoic acid receptor RXR-gamma (Homo sapiens, UniProt P48443); test: Agonist activity at Gal4-LBD fused RXRgamma (unknown origin) expressed in HEK293T cells after 14 to 16 hrs by dual-Glo luciferase assay; outline: as §1
T6 sequence (P48443 whole entry): T3 sequence (whole entry)

[13] = biological target: T2, Retinoic acid receptor RXR-beta (Homo sapiens); test: Agonist activity at Gal4-LBD fused RXRbeta (unknown origin) expressed in HEK293T cells at 30 uM after 14 to 16 hrs by dual-Glo luciferase assay
[14] = biological target: T1, Retinoic acid receptor RXR-alpha (Homo sapiens); test: Agonist activity at Gal4-LBD fused RXRalpha (unknown origin) expressed in HEK293T cells at 30 uM after 14 to 16 hrs by dual-Glo luciferase assay
[15] = biological target: T3, Retinoic acid receptor RXR-gamma (Homo sapiens); test: Agonist activity at Gal4-LBD fused RXRgamma (unknown origin) expressed in HEK293T cells at 20 uM after 14 to 16 hrs by dual-Glo luciferase assay
[16] = biological target: T3, Retinoic acid receptor RXR-gamma (Homo sapiens); test: Agonist activity at Gal4-LBD fused RXRgamma (unknown origin) expressed in HEK293T cells assessed as fold activation after 14 to 16 hrs by dual-Glo luciferase assay relative to untreated control; outline: as §1
[17] = biological target: T3, Retinoic acid receptor RXR-gamma (Homo sapiens); test: Agonist activity at Gal4-LBD fused RXRgamma (unknown origin) expressed in HEK293T cells assessed as fold activation at 10 uM after 14 to 16 hrs by dual-Glo luciferase assay relative to untreated control; outline: as §1
[18] = biological target: T2, Retinoic acid receptor RXR-beta (Homo sapiens); test: Agonist activity at Gal4-LBD fused RXRbeta (unknown origin) expressed in HEK293T cells assessed as fold activation at 10 uM after 14 to 16 hrs by dual-Glo luciferase assay relative to untreated control; outline: as §1
[19] = biological target: T1, Retinoic acid receptor RXR-alpha (Homo sapiens); test: Agonist activity at Gal4-LBD fused RXRalpha (unknown origin) expressed in HEK293T cells assessed as fold activation at 10 uM after 14 to 16 hrs by dual-Glo luciferase assay relative to untreated control; outline: as §1
[20] = biological target: T3, Retinoic acid receptor RXR-gamma (Homo sapiens); test: Agonist activity at Gal4-LBD fused RXRgamma (unknown origin) expressed in HEK293T cells assessed as fold activation at 30 uM after 14 to 16 hrs by dual-Glo luciferase assay relative to untreated control; outline: as §1
[21] = biological target: T2, Retinoic acid receptor RXR-beta (Homo sapiens); test: Agonist activity at Gal4-LBD fused RXRbeta (unknown origin) expressed in HEK293T cells assessed as fold activation at 30 uM after 14 to 16 hrs by dual-Glo luciferase assay relative to untreated control; outline: as §1
[22] = biological target: T1, Retinoic acid receptor RXR-alpha (Homo sapiens); test: Agonist activity at Gal4-LBD fused RXRalpha (unknown origin) expressed in HEK293T cells assessed as fold activation at 30 uM after 14 to 16 hrs by dual-Glo luciferase assay relative to untreated control; outline: as §1
[23] = Agonist activity at full-length human RXR/LXR expressed in HEK293T cells at 20 uM after 14 to 16 hrs in presence of 1 uM T0901317 by dual-glo luciferase reporter gene assay relative to T0901317; conditions: HEK-293T, read-out: Activity
Outline: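 Synergy format: the test compound was co-applied with the partner-receptor reference agonist at 1 μM, either T0901317 (RXR:LXR) or rosiglitazone (RXR:PPARγ). Relative synergistic activation was derived from three independent experiments, each in duplicate; mean reported.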

[24] = species: Homo sapiens; test: Agonist activity at full-length human PPARgamma/RXR expressed in HEK293T cells at 20 uM after 14 to 16 hrs in presence of 1 uM rosiglitazone by dual-glo luciferase reporter gene assay relative to rosiglitazone
Outline: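 RXR:PPARγ heterodimer reporter assay run with reference PPARγ agonist rosiglitazone (1 μM) co-applied. Read-out is mean relative synergistic activation, from three independent experiments each run in duplicate.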

[25] = Agonist activity at full-length human RXR/LXR expressed in HEK293T cells at 20 uM after 14 to 16 hrs by dual-glo luciferase reporter gene assay relative to untreated control; conditions: HEK-293T, read-out: Activity
Outline: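 RXR:LXR or RXR:PPARγ heterodimer reporter assay with test compound alone. Activation expressed relative to 0.1% DMSO vehicle. Three independent experiments, each in duplicate; mean reported.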

[26] = species: Homo sapiens; test: Agonist activity at full-length human PPARgamma/RXR expressed in HEK293T cells at 20 uM after 14 to 16 hrs by dual-glo luciferase reporter gene assay relative to untreated control
Outline: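 RXR:PPARγ heterodimer reporter assay in HEK293T cells with test compound alone. Mean relative activation is taken versus 0.1% DMSO, from three independent experiments each run in duplicate.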

Activity [4]	fold change (FC) [5]	pEC50 [6]	fold change (FC) [7]	pEC50 [8]	Structure (SMILES)	also measured
	94	5.82	21	5.68	CC(C)(C)c1cc(-c2ccc(CCC(=O)O)cc2)cc(C(C)(C)C)c1	fold change (FC) [16]: 17; pEC50 [12]: 5.30
	84	5.43	31	5.51	CC(C)(C)c1cc(-c2cccc(C(=O)O)c2)cc(C(C)(C)C)c1	fold change (FC) [17]: 4; Activity [3]: inactive; fold change (FC) [18]: 82; fold change (FC) [19]: 32
inactive	97	5.02	26	4.73	Cc1cc(C)cc(-c2ccc(C(=O)O)cc2)c1	fold change (FC) [20]: 2; fold change (FC) [21]: 74; fold change (FC) [22]: 25
	28	5.46	3.5	5.15	Cc1cc(-c2cc(C(C)(C)C)cc(C(C)(C)C)c2)ccc1CC(=O)O	Activity [3]: inactive
inactive		5.04		5.05	Cc1cc(-c2cc(C(F)(F)F)cc(C(F)(F)F)c2)ccc1C(=O)O	activity at 20 µM [23]: 71%; Activity [24]: 46%; activity at 20 µM [25]: 71%; Activity [26]: 84%
	122	5.51	50	5.43	O=C(O)c1ccc(-c2cc(C(F)(F)F)cc(C(F)(F)F)c2)cc1	fold change (FC) [16]: 25; fold change (FC) [17]: 10; pEC50 [12]: 4.90; fold change (FC) [18]: 120; fold change (FC) [19]: 48
	35	4.74	19	4.89	CC(C)(C)c1cccc(-c2ccc(C(=O)O)cc2)c1	Activity [15]: inactive

Further lines, the molecule ahead of its results:

Structure (SMILES)	Activity [4]	fold change (FC) [5]	pEC50 [6]	fold change (FC) [7]	pEC50 [8]	also measured
Cc1cc(C(=O)O)ccc1-c1cc(C(C)(C)C)cc(C(C)(C)C)c1						Activity [1]: inactive; Activity [2]: inactive; Activity [3]: inactive
CCOc1cccc(-c2ccc(C(=O)O)cc2)c1	inactive	11	4.65	11	4.52	
O=C(O)c1ccc(-c2cc(Cl)cc(Cl)c2)cc1		68	5.03	38	4.89	fold change (FC) [9]: 33; fold change (FC) [10]: 3; fold change (FC) [11]: 60; pEC50 [12]: < 4.52
COc1cccc(-c2ccc(C(=O)O)cc2)c1	inactive					Activity [13]: inactive; Activity [14]: inactive
CCc1cc(CC)cc(-c2ccc(C(=O)O)cc2)c1		33	5.47	11	5.17	Activity [15]: inactive
CC(C)(C)c1cc(-c2ccc(C(=O)O)nc2)cc(C(C)(C)C)c1						Activity [1]: inactive; Activity [2]: inactive; Activity [3]: inactive
CC(C)c1cccc(-c2ccc(C(=O)O)cc2)c1		65	4.84	28	4.79	fold change (FC) [16]: 2.7; pEC50 [12]: 4.94
CC(C)Oc1cccc(-c2ccc(C(=O)O)cc2)c1		19	4.97	18	4.87	Activity [15]: inactive
O=C(O)c1ccc(-c2ccccc2)cc1	inactive					Activity [13]: inactive; Activity [14]: inactive
CC(C)(C)c1cc(-c2ccc(C(=O)O)cn2)cc(C(C)(C)C)c1						Activity [1]: inactive; Activity [2]: inactive; Activity [3]: inactive
COc1cc(OC)cc(-c2ccc(C(=O)O)cc2)c1	inactive		4.60	4.8		Activity [13]: inactive
Cc1cccc(-c2ccc(C(=O)O)cc2)c1	inactive					Activity [13]: inactive; Activity [14]: inactive

— ChEMBL document CHEMBL4304816, “A Novel Biphenyl-based Chemotype of Retinoid X Receptor Ligands Enables Subtype and Heterodimer Preferences” (ACS Med Chem Lett, 2019)
